Only some compounds are listed: those with a hit (about 1.9% of all), similar ones and a draw of the others.
LMPTP block – blocks human LMPTP phosphatase | recombinant LMPTP-A, OMFP fluorogenic substrate, fluorescence intensity | inhibition, % at 20 µM | actives 0.22% (n = 360,000) | AID 651560;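 active = compounds that cut the enzyme signal by at least half of the control window in the single-dose screen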;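 also: plate controls were DMSO wells with enzyme plus substrate for no effect and substrate without enzyme for full effect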
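Test system: LMPTP-A phosphatase enzyme. Amount: LMPTP-A at 0.625 nM final in the reaction. Reagent: OMFP substrate, 400 µM final. Times: 50 min at room temperature. Signal: endpoint fluorescence intensity from OMFP dephosphorylation. Read-out basis: % inhibition. Benchmarks: no-enzyme and uninhibited controls.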
STEP block – STEP (human) phosphatase inhibition. P54829. recombinant STEP, OMFP fluorogenic substrate, fluorescence. inhibition, % at 20 µM. actives 0.25% (n = 360,000). AID 588621;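 active = inhibition at 20 µM, scaled per plate between control wells, above about 37%, limit read from the data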;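 also: 0% = DMSO with enzyme and substrate and 100% = substrate only without enzyme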
Target sequence (P54829 whole entry, looked up): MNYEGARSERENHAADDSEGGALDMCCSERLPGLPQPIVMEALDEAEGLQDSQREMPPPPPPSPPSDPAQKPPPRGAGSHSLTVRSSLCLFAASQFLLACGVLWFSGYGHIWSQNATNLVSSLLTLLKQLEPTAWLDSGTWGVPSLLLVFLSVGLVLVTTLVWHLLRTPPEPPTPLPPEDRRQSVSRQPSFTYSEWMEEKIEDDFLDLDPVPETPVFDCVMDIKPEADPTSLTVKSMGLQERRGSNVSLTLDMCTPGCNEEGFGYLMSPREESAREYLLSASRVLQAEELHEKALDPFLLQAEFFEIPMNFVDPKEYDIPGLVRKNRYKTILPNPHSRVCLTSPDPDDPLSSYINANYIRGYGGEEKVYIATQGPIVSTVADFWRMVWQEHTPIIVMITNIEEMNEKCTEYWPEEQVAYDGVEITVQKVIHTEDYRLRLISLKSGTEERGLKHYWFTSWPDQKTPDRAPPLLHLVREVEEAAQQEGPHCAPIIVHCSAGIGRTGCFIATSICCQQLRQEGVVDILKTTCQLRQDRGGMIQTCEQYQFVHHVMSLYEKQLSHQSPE
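Measure: Control-normalized % inhibition with plate pattern correction | Test system: STEP phosphatase, cell-free reaction | Medium: pH 6.0 Bis-Tris with DTT and Tween 20 | Technique: Fluorescence, 480/540 nm | Times: Reaction 20 min, ambient temperature | Doses: Single compound dose of 20 µM, 1% DMSO final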
PP1 inh – counter-screen for PP5 inhibitors: inhibitors of human PP1-alpha | actives 0.9% (n = 320,000) | P62136 | purified PP1alpha, OMFP fluorescence | inhibition, % at 6.7 µM;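 active = inhibition above the mean inhibition of all tested compounds plus 3 SD, computed separately for each screening campaign, cut at about 15% in these data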
Scp1 inh – inhibitors of human Scp-1 phosphatase; actives 0.88% (n = 340,000); Recombinant Scp1, phosphopeptide, malachite green phosphate absorbance; inhibition, % at 20 µM; Q9GZU7;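 active = inhibition above about 50% at 20 µM, limit read from the data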;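 also: plate controls were DMSO wells with enzyme for no effect and wells lacking enzyme for full effect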
Target sequence (Q9GZU7 76-261 limits assumed): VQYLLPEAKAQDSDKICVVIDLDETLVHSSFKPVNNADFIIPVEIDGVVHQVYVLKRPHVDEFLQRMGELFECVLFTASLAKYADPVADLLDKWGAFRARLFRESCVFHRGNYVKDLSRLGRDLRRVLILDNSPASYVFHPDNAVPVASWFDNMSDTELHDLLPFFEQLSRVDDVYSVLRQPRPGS
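Material: truncated SCP-1 phosphatase (76-261aa) / Buffer or medium: 50 mM Tris acetate pH 5.5, 0.005% Tween-20, 10 mM MgCl2 / Compound dosing: one concentration, 20 µM, with 1.0% DMSO / Incubation: 45 min room-temperature reaction, 5 min colour, 30 min stabiliser / Detection: colorimetric free-phosphate detection, absorbance 630 nm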
PP5 primary – PP5 (human) phosphatase inhibition; AID 1987; P53041; purified PP5c, OMFP substrate fluorescence; inhibition, % at 6.7 µM; actives 0.18% (n = 320,000);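 active = inhibition above the campaign's mean inhibition across all tested compounds plus 3 SD, cut at about 9.5% in these data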;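 also: 0% = DMSO only and 100% = 100 µM cantharidin control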
PP1 confirm – human PP1 phosphatase inhibition, confirmation. purified PP1alpha, OMFP substrate fluorescence. actives 52% (n = 1,900). shares compounds with PP1 inh. inhibition, % at 6.7 µM;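 active = mean PP1 inhibition above a set limit taken from the earlier primary screen, cut at about 15% in these data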
PP5 counter – inhibits human PP5 phosphatase in PP1 counter-screen; AID 2360; inhibition, % at 6.7 µM; actives 4% (n = 1,900); purified PP5c, OMFP fluorescence; shares compounds with PP1 inh;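 active = mean PP5 inhibition over triplicate wells above about 9.5% taken from the earlier PP1 screen, limit read from the data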
* hit, by the source's call; . = no result given.

SMILES | LMPTP block | STEP block | PP1 inh | Scp1 inh | PP5 primary | PP1 confirm | PP5 counter
CCCCn1cnc2c(c(-c3ccccc3)c(-c3ccccc3)n2Cc2ccco2)c1=N | 0.2 | -2.5 | 4.3 | -3.3 | 0.9 | . | .
Cc1cccc2c1Sc1ccc(Cl)cc1CC2N1CCNCC1 (stereo not drawn) | . | . | 18.8* | -2.2 | 2.7 | -3.7 | -2.2
Cc1ccc(NS(=O)(=O)c2cc([N+](=O)[O-])ccc2NNC(=S)Nc2cccc(Cl)c2)c(C)c1 | 7.4 | 3.1 | 26.1* | -6.7 | 8.3 | 29.2* | 8.4
CCNC(=O)c1c(O)c2ccccc2[nH]c1=O | 0.3 | 1.5 | -3.6 | -11.6 | -1.4 | . | .
COc1c(N2CCN(C(=S)NCc3ccccc3)C(C)C2)c(F)cc2c(=O)c(C(=O)O)cn(C3CC3)c12 (stereo not drawn) | 53.4* | -9.6 | 43.3* | -12.1 | 2.8 | 32.8* | -4.2
C=CCn1c(O)c(C2=c3ccccc3=NC2=O)s/c1=N/c1nccs1 | 6.5 | 9.6 | 22.7* | -12.9 | 1.1 | 24.0* | 0.9
O=C(c1cc(-c2cccc(Cl)c2)nc2ccccc12)N1CCN(c2ccccn2)CC1 | 6.2 | 1.4 | -2.3 | 0.0 | 2.0 | . | .
Cc1ccc(C)c(S(=O)(=O)N2CCC(c3nc4c(nnn4Cc4ccc5c(c4)OCCO5)c(=O)[nH]3)CC2)c1 | 4.6 | 2.2 | 23.6* | -7.9 | 5.4 | 21.8* | -0.1
O=C(O)c1ccc(S(=O)(=O)N(CCc2ccccc2)Cc2ccc(Cl)cc2)cc1 | 1.8 | 0.6 | 22.4* | -5.7 | 7.5 | 10.7 | -0.5
Cc1ccc2nc(N3C(=O)C(O)=C(C(=O)c4ccco4)C3c3cccs3)sc2c1 (stereo not drawn) | 7.5 | 4.8 | 28.4* | 34.5 | 2.7 | 28.0* | 0.0
Cc1cc(-c2cn3ccccc3n2)c(C)n1-c1ccccc1 | 31.7 | 1.8 | 12.0 | -2.0 | -0.4 | . | .
Cc1cc(/C=C2\NC(=O)NC2=O)c(C)n1-c1ccc(N2CCOCC2)cc1 | 3.2 | 2.1 | 1.3 | -10.8 | 2.6 | . | .
O=C(O)c1ccc(-c2cccc([N+](=O)[O-])c2)o1 | -3.3 | -3.0 | -0.1 | -9.0 | 1.3 | . | .
O=C(Nc1cccc(O)c1)C(Cc1ccccc1)N1C(=O)c2cccc3cccc(c23)C1=O (stereo not drawn) | 0.4 | 0.7 | 18.6* | 0.8 | 1.4 | 28.5* | 1.0
CN(CC(=O)Nc1ccccc1Cl)C(=O)COC(=O)c1nc(Cl)ccc1Cl | -1.1 | -1.7 | -0.7 | -4.0 | -2.0 | . | .
COc1cc(NC(=O)c2cc(S(=O)(=O)N3CCCCC3)c[nH]2)cc(OC)c1 | -1.0 | 0.1 | 17.6* | -12.9 | -1.9 | 12.2 | -3.8
O=c1c2ccccc2nc2n1CCC2 | -0.7 | -13.5 | 52.2* | -1.4 | 8.2 | 48.5* | 0.6
Cc1ccn2c(NC3CCCC3)c(-c3ccncc3)nc2c1 | -1.4 | 2.8 | -1.1 | -10.6 | 2.7 | . | .
O=C(CNC(=O)c1ccco1)NCC(c1ccco1)N1CCCCC1 (stereo not drawn) | -8.1 | 0.1 | -5.2 | -9.3 | -0.4 | . | .
C/C(=N\NC(=O)COc1ccc(C)cc1C(C)C)c1ccc(-n2ccnc2)cc1 | 1.9 | 6.7 | 17.8* | -0.9 | 0.4 | 17.5* | -0.5
COc1ccccc1C(=O)C1CCCN(C(=O)c2cc(CC(C)C)nc(C)n2)C1 (stereo not drawn) | -1.3 | -2.8 | 1.6 | -4.0 | -0.3 | . | .
CN(c1ccccc1)S(=O)(=O)c1cccc(C(=O)NCCc2ccc(O)c(O)c2)c1 | 0.3 | 2.1 | 2.0 | 5.4 | -1.1 | . | .
COc1ccc2nc(N3C(=O)C(O)=C(C(=O)c4ccco4)C3c3ccccc3OC)sc2c1 (stereo not drawn) | 10.0 | 2.5 | 28.9* | -11.3 | 2.0 | 20.3* | -1.9
O=C(CSc1nnc(SCc2ccc(Cl)cc2)s1)N/N=C/c1c[nH]c2ccccc12 | 11.4 | 3.3 | 25.1* | 16.2 | 2.1 | 31.6* | 0.7
COc1cc(/C=C2\C(C)=C(C#N)c3nc(N)c(C#N)c(C)c32)ccc1OCC(=O)O | 10.4 | 0.5 | 30.0* | 0.2 | 3.0 | 6.7 | -0.4
O=C(Cc1csc(NC(=O)Nc2cccc(Cl)c2)n1)NCc1ccccn1 | 0.5 | -1.3 | 2.0 | 1.6 | 2.6 | . | .
N#Cc1c(-c2ccccc2)c(-c2ccccc2)nn(CC(=O)NNC(=O)Nc2ccc(Cl)c(Cl)c2)c1=O | 4.4 | 6.2 | 23.1* | -6.2 | 5.9 | 11.8 | 3.4
O=C(O)c1cc(-c2ccc(Cl)c(Cl)c2)n(-c2ccc(F)cc2)n1 | -2.1 | 0.6 | 52.7* | -1.1 | -0.1 | 48.8* | -5.2
O=C(NCCc1ccccc1)c1ccccc1F | -0.6 | -3.8 | -4.8 | -1.2 | 1.9 | . | .

Screens as filed in PubChem.
